# Measurements from different studies.
Compound,host,medium,route,dose,notes,Tmax [min]
Cc1[nH]c(C)c(S(=O)(=O)Nc2ccc(C(F)(F)F)c(Cl)c2)c1C(=O)N1CCC(F)(F)C1,male CD-1 mouse,brain,intraperitoneal,40 mg/kg,,60
Cc1ccc2c(c1)C(=O)[C@]1(O)CCN(c3ccc4nc(C)ccc4c3)C1=N2.Cl,mouse,brain,subcutaneous,5 mg/kg,,≤ 10
COc1cc(C2C3=C(COC3=O)N(CCO)c3cc4c(cc32)CCC4)cc(OC)c1OC (stereo not drawn),female C57BL/6 mouse,plasma,intraperitoneal,50 mg/kg,,60
COCC(=O)N1CCc2[nH]c3c(Cl)c(Cl)ccc3c2[C@@H]1C,C57BL/6 mouse,blood,oral,20 mg/kg,,25
NCc1ccc(-c2nn(Cc3ccccc3)c3ccccc23)o1,male CD-1 mouse,plasma,oral,10 mg/kg,,30
COC1=CC(c2ccc[nH]2)=N/C1=C\c1cc(Cc2ccc(OC(F)(F)F)cc2)c(C)[nH]1.Cl,male CD-1 mouse,plasma,oral,40 mg/kg,single dose,1440
CCOC(=O)c1c(NC(=O)CNC(C)C)sc2c1CCCCC2,male mouse,plasma,intraperitoneal,5 mg/kg,single dose,11.6
CN(C)C(=O)c1cc2cnc(Nc3ccc(-c4ccc5c(=O)cc(N6CCOCC6)oc5c4)cc3)nc2n1C1CCCC1,BALB/c mouse,plasma,oral,20 mg/kg,,24
NCc1ccc(-c2nn(Cc3ccncc3)c3ccccc23)o1,male CD-1 mouse,plasma,intraperitoneal,30 mg/kg,,19.8
Cc1ccc(OCC(=O)N[C@@H](Cc2c[nH]c3ccccc23)C(=O)OC(C)C)cc1,male Sprague-Dawley mouse,plasma,intravenous,10 mg/kg,,48
CCn1c(=O)c(-c2cc(NC(=O)Nc3ccccc3)c(F)cc2Br)cc2cnc(NC)cc21,male mouse,plasma,oral,15 mg/kg,single dose,60
OCc1ccc(-c2nn(Cc3ccccc3)c3ccccc23)o1,male CD-1 mouse,plasma,intraperitoneal,30 mg/kg,,15
OCc1nc2ccc(NCc3ccc(C(F)(F)F)cc3)cc2[nH]1,male BALB/c mouse,plasma,intravenous,1 mg/kg,,15
COC1=CC(c2ccc[nH]2)=N/C1=C\c1[nH]c(Cc2ccc(OC(F)(F)F)cc2)cc1Cc1ccc(OC(F)(F)F)cc1,male CD-1 mouse,liver,oral,40 mg/kg,single dose,240
CC[C@H](C)[C@H](NC(=O)[C@H](CCC(=O)O)NC(=O)[C@H](CO)NC(=O)[C@@H](NC(=O)[C@@H](N)CO)C(C)C)C(=O)N[C@@H](CCC(N)=O)C(=O)N[C@@H](CC(C)C)C(=O)N[C@@H](CCSC)C(=O)N[C@@H](Cc1cnc[nH]1)C(=O)N[C@@H](CC(N)=O)C(=O)N[C@@H](CC(C)C)C(=O)NCC(=O)N[C@@H](CCCCN)C(=O)N[C@@H](Cc1cnc[nH]1)C(=O)N[C@@H](CC(C)C)C(=O)N[C@@H](CC(N)=O)C(=O)N[C@@H](CO)C(=O)N[C@@H](CCSC)C(=O)N[C@@H](CCC(=O)O)C(=O)N[C@@H](CCCNC(=N)N)C(=O)N[C@H](C(=O)N[C@@H](CCC(=O)O)C(=O)N[C@@H](Cc1c[nH]c2ccccc12)C(=O)N[C@@H](CC(C)C)C(=O)N[C@@H](CCCNC(=N)N)C(=O)N[C@@H](CCCCN)C(=O)N[C@@H](CCCCN)C(=O)N[C@@H](CC(C)C)C(=O)N[C@@H](CCC(N)=O)C(=O)N[C@@H](CC(=O)O)C(=O)N[C@H](C(=O)N[C@@H](Cc1cnc[nH]1)C(=O)N[C@@H](CC(N)=O)C(=O)N[C@@H](Cc1ccccc1)C(N)=O)C(C)C)C(C)C,female CD-1 mouse,serum,intravenous,10 nmol/kg,,1.8
